RGS4 inh: human RGS4 inhibition; HEK293 M3R/RGS4 inducible, Fluo-4 calcium flux; active compounds read high; triggered by carbachol at its EC20; B-score at 10 µM; 310,000 tested, 0.45% active; AID 463165;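 active = B-score, a plate-corrected calcium signal, over three deviations above library mean, with baseline fluorescence within five deviations of library mean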;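 also: RGS4 expression induced by doxycycline in cells with stable M3 receptor; B-score is computed from the integrated fluorescence ratio over baseline after carbachol; higher B-score means a larger calcium signal and so more RGS4 inhibition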
Target sequence (P49798 whole entry, looked up): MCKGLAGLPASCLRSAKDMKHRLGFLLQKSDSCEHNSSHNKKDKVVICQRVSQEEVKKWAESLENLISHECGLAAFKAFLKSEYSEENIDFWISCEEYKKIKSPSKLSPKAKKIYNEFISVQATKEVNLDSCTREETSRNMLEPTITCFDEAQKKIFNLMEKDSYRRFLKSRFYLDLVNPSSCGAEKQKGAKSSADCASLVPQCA
MrgX1 antag: blocks BAM8-22 activation of human MrgX1 receptor; B-score at 10 µM; AID 588676; MRGX1-HEK293 calcium flux, Fluo-4, BAM8-22 antagonism; active compounds read low; Q96LB2; 310,000 tested, 1.3% active;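 active = calcium-response B-score plate-corrected more than 3 library SD below zero, starting fluorescence within 5 deviations, no agonist response on first addition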;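 also: peak minus trough fluorescence over baseline after final BAM8-22 challenge near maximal dose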
Target sequence (Q96LB2 whole entry, looked up): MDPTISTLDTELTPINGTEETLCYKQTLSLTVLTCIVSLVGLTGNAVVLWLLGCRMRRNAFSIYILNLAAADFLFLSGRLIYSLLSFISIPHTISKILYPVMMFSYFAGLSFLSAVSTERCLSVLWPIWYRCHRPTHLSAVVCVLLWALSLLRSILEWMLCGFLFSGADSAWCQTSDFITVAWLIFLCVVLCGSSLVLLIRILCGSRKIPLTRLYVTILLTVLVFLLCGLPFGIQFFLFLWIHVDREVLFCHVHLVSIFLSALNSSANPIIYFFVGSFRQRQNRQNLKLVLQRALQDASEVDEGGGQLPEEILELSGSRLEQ
MrgX1 allo act: allosterically activates human MrgX1 receptor signaling. Q96LB2. MrgX1-HEK293, Fluo-4 calcium flux, FDSS; active compounds read high. B-score at 10 µM. 310,000 tested, 0.63% active;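 active = plate-corrected calcium response at least 3 library SD above typical, normal starting fluorescence, not activating the receptor alone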;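 also: compound read alongside a low EC10 to EC30 dose of BAM8-22 agonist; peak minus trough fluorescence over baseline measured at the second addition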
MrgX1 ag: activates human MrgX1 receptor signaling | Q96LB2 | MrgX1-HEK293 cells, Fluo-4 calcium fluorescence, agonist mode; active compounds read high | B-score at 10 µM | 310,000 tested, 0.44% active | AID 588627;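 active = calcium response B-score plate-corrected fluorescence ratio at least 3 library SD, with starting fluorescence B-score inside 5 SD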
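System: HEK293 cells stably expressing human MrgX1 receptor; Dosing: test compound in the initial addition of three; Schedule: overnight plating, then 30 min 37 °C plus 30 min room-temperature dye loading; Detection: kinetic calcium dye fluorescence, Fluo-4 NW; Controls: per-plate positive and negative controls for Z′ factor.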
RGS4 pot: RGS4 potentiation or activation | HEK293 M3R/inducible RGS4, carbachol calcium flux Fluo4; active compounds read low | B-score at 10 µM | 310,000 tested, 0.92% active | AID 463111;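 active = B-score of the integrated calcium signal more than 4 SD below the library mean, with starting fluorescence not abnormally high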;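 also: negative B-score means reduced calcium response which marks RGS4 activation or potentiation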
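Material: M3R-expressing HEK293 line, RGS4 induced by doxycycline | Schedule: Overnight RGS4 induction, 30 min dye load 37 °C, 20 min compound RT | Measured by: Fluo4 fluorescence kinetic imaging of calcium | Read-out: Integrated calcium ratio converted to B score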
RGS4 block valid: RGS4 inhibitor validation | shares compounds with RGS4 inh | HEK293 M3R/RGS4, carbachol calcium Fluo-4 fluorescence; carbachol added at its EC20; 0 = buffer wells, 100 = carbachol control | calcium response, % at 10 µM | 1,700 tested, 65% active | AID 492999;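 active = duplicate-averaged calcium response above the buffer-only control mean plus 5 SD of those controls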;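 also: integrated fluorescence ratio F max minus min over baseline F0; higher response in RGS4-induced cells means RGS4 inhibition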
M3R Ca ctr: counter-screen for RGS4 inhibitors: effect in non-induced cells. HEK293 M3R non-induced, carbachol calcium Fluo-4; submaximal (EC20) carbachol stimulus; buffer wells 0%, carbachol control wells 100%. shares compounds with RGS4 inh. activity (percent), % at 10 µM. 1,900 tested, 20% active. AID 493000; call rule not given here;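 also: RGS4 induction absent so cells express M3R without RGS4; higher means more calcium signal and flags a non-specific hit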
M3R basal Ca ctr: second counter-screen for RGS4 inhibitors: non-induced cells without carbachol; shares compounds with RGS4 inh; HEK293 M3R/RGS4 non-induced, Fluo-4 calcium, no carbachol; normalised: buffer wells 0%, carbachol wells 100%; calcium response (agonist-mode artifact), % at 10 µM; 1,900 tested, 22% active; AID 493001;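 active = duplicate-averaged calcium rise in uninduced cells above buffer wells' mean plus 5 SD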
Large screens that a line does not name were inactive (follow-up assays come after a bar, where shown). Compounds with a hit are over-represented: about 3.5% of the library has one in this group of screens.

CCN1/C(=C\c2ccc3cc(C)ccc3[n+]2CC)Sc2cc(C)c(C)cc21	none (no result: MrgX1 antag, MrgX1 allo act, MrgX1 ag)
Cc1cc(O)c(C(=O)/C=C/c2cccc([N+](=O)[O-])c2)c(=O)o1	RGS4 inh 4.68 | RGS4 block valid 30.0% | M3R Ca ctr inactive | M3R basal Ca ctr inactive
CCCCC1=CC2=C(c3ccco3)C(=O)C(C)(OC(=O)c3ccc(OC)cc3)C(=O)C2=CN1CC(C)C (stereo not given)	RGS4 inh 6.8 | RGS4 block valid 5.0% | M3R Ca ctr inactive | M3R basal Ca ctr inactive
COCCCNC(=S)N(CCCO)Cc1cc2cc3c(cc2[nH]c1=O)OCO3	none | M3R Ca ctr inactive | M3R basal Ca ctr inactive
N#Cc1cccc(NC(=O)COC(=O)CCc2nc3ccccc3c(=O)[nH]2)c1	none
O=C(NCc1ccc(F)cc1)c1ccc(S(=O)(=O)Nc2cccc(C(F)(F)F)c2)cc1	RGS4 inh 5.2 | RGS4 block valid 16% | M3R Ca ctr inactive | M3R basal Ca ctr 18%
COC(=O)C(NC(=O)c1cccnc1Cl)C(C)C (stereo not given)	none
O=C(CC1C(=O)NCCN1C(=O)Nc1ccc(Cl)cc1)Nc1ccc(F)cc1 (stereo not given)	RGS4 inh 5.6 | RGS4 block valid 23% | M3R Ca ctr 37% | M3R basal Ca ctr 12%
O=C(N/N=C/c1ccc(O)cc1O)/C(=C/c1ccccc1)CCO	RGS4 inh 9.64 | RGS4 block valid 53.0% | M3R Ca ctr 37.5% | M3R basal Ca ctr inactive
CCCCC1=CC2=C(c3ccco3)C(=O)C(C)(OC(=O)c3ccc(OC)cc3)C(=O)C2=CN1C1CCCC1 (stereo not given)	none | RGS4 block valid inactive | M3R Ca ctr inactive | M3R basal Ca ctr 102.0%
CCC(=O)Nc1ccc(C(=O)Cn2ncc(Cl)c(Cl)c2=O)cc1	none
Cc1cc(-c2ccccc2)nc(N/N=C/c2ccccc2)n1	none
CCC(CC)NC(=O)Nc1ccccc1C(F)(F)F	none
CCOC(=O)N1CCC(N2C(=O)c3ccc(C(=O)O)cc3C2=O)CC1	none
COc1ccc(NC(=O)C2C3C=CC4(O3)C2C(=O)N(CCN2CCCCC2C)C4C(=O)NC2CCCCC2)cc1 (stereo not given)	none
CCCCC1=CC2=C(c3ccco3)C(=O)C(C)(OC(=O)c3ccc(OC)cc3)C(=O)C2=CN1c1ccc(OC)cc1 (stereo not given)	RGS4 inh 5.3 | RGS4 block valid 7.0% | M3R Ca ctr inactive | M3R basal Ca ctr inactive
CCCn1c(N)c(N(CCOC)C(=O)c2cc(C)cc(C)c2)c(=O)[nH]c1=O	none
CCOC(=O)C(NC(=O)N(C)C)(Nc1sc(C)c(CC)c1C#N)C(F)(F)F (stereo not given)	none
O=C(/C=C/c1cccc([N+](=O)[O-])c1)c1cccs1	RGS4 inh 4.75, MrgX1 ag 34.7 | RGS4 block valid inactive | M3R Ca ctr inactive | M3R basal Ca ctr inactive
CC[C@@H]1[C@H]2CCCC(=O)N3CC[C@@H](C[C@@H]1OC(=O)Nc1ccccc1)[C@@H]23	none
CCOC(=O)[C@@H]1[C@H]2COc3ccc(Br)cc3[C@@H]2N2C(=O)N(c3cccc(Cl)c3)C(=O)[C@]12C	none | RGS4 block valid inactive | M3R Ca ctr inactive | M3R basal Ca ctr inactive
CCOC(=O)/C(C#N)=C/c1cn(CCC(=O)O)nc1-c1ccc(Cl)cc1	none | RGS4 block valid inactive | M3R Ca ctr inactive | M3R basal Ca ctr inactive
CCCCCCc1ccc(N2C[C@H](Cc3ccccc3)[C@@H](CC(=O)Nc3ccccc3)C2=O)cc1	none
Cc1ccc(N=c2oc3cc(O)ccc3cc2C(N)=O)cc1	none | M3R Ca ctr inactive | M3R basal Ca ctr inactive
CC(=O)c1ccc(NC(=O)Cn2nc(C)c([N+](=O)[O-])c2C)cc1	none
COc1cc(/C=C2\SC(=Nc3ccc(N4CCOCC4)cc3)N(C)C2=O)ccc1OC(C)C(=O)O (stereo not given)	RGS4 inh 6.06 | RGS4 block valid 7.5% | M3R Ca ctr inactive | M3R basal Ca ctr inactive
CCn1c(C)c(CS(=O)(=O)c2ccccc2)[nH]c1=O	RGS4 inh 6.72 | RGS4 block valid 23.5% | M3R Ca ctr inactive | M3R basal Ca ctr 7.0%
Cc1cc(C)c(OCC(=O)Nc2ccc(NC(=O)c3ccco3)cc2)c([N+](=O)[O-])c1	none (no result: RGS4 inh, RGS4 pot)
COc1ccc(/C=N/NC(=O)c2nnn(-c3nonc3N)c2-c2cccc(OC)c2)cc1	MrgX1 allo act 7.2 | M3R Ca ctr 30.5% | M3R basal Ca ctr 8.0%
Cc1ccc(NC(=O)CN(C)C(=O)c2ccc(Cl)nc2)cc1	none
O=C(/C=C/c1ccncc1)c1ccc2c(c1)OCCO2	RGS4 inh 7.46 | RGS4 block valid 32.5% | M3R Ca ctr inactive | M3R basal Ca ctr inactive
Cc1cc(-c2nn(C)c(=O)c3ccccc23)ccc1CNC(=O)NC1CCCCC1	none
COc1ccc2oc(C(=O)OCC(=O)N(C)CC(=O)Nc3ccc(F)cc3)c(C)c2c1	none
CCCCC1=CC2=C(c3ccco3)C(=O)C(C)(OC(=O)c3ccc(OC)cc3)C(=O)C2=CN1CCN1CCOCC1 (stereo not given)	none | RGS4 block valid inactive | M3R Ca ctr inactive | M3R basal Ca ctr inactive
O=c1cc(-c2ccccc2Cl)oc2ccc([N+](=O)[O-])c(O)c12	none
COC(=O)c1cn(C(=O)OC)c2ccccc12	none
CCOC(=O)[C@@H]1[C@H]2COc3ccccc3[C@H]2N2C(=O)N(c3ccccc3)C(=O)[C@]12C	none | RGS4 block valid inactive | M3R Ca ctr inactive | M3R basal Ca ctr inactive
COc1ccc(F)cc1C(=O)C1CCCN(Cc2c(C)n(C)n(-c3ccccc3)c2=O)C1 (stereo not given)	none
CC(C)(C)OC(=O)N[C@@H](Cc1ccccc1)C(=O)NCC1CCC(C(=O)N[C@@H](CC(=O)O)C(=O)O)CC1 (stereo not given in full)	none
COc1ccc(C(=O)C(CCCCC(CN(C)C)C(=O)c2ccc(OC)cc2)CN(C)C)cc1 (stereo not given)	none
CC(=O)c1ccc(NC(=S)N(C)C2CCN(C)CC2)cc1	none
O=S(=O)(c1ccccc1)N1CCN(c2ncnc3scc(-c4ccccc4)c23)CC1	none

Source: PubChem BioAssay (Johns Hopkins Ion Channel Center)
